Experimental findings from ChEMBL document CHEMBL1649207, “Role of porins in the susceptibility of Mycobacterium smegmatis and Mycobacterium chelonae to aldehyde-based disinfectants and drugs” (2009) are described below.

≈ marks a conversion by molar mass, not a printed value. Calls of active or inactive are those of the source. No cut-off for these calls is given here. Where only a bound is given, the exact number is not on record here.

The subject of assay [1] is Mycolicibacterium smegmatis. Briefly: Antimicrobial activity against MspA-deficient Mycobacterium smegmatis str. MC2 155. It is filed as functional, organism-based.
For assay [2], the system named is Mycolicibacterium smegmatis. Briefly: Antimicrobial activity against Mycobacterium smegmatis str. MC2 155 harboring embB mutant gene. In kind it is functional, organism-based.
The subject of assay [3] is Mycolicibacterium smegmatis. Nature of the assay: Antimicrobial activity against Mycobacterium smegmatis str. MC2 155 deficient in glycopeptidolipid biosynthesis. In kind it is functional, organism-based.
The subject of assay [4] is Mycolicibacterium smegmatis. Nature of the assay: Antimicrobial activity against Lsr2-deficient Mycobacterium smegmatis str. MC2 155. In kind it is functional, organism-based.
For assay [5], the system named is Mycolicibacterium smegmatis. Briefly: Antimicrobial activity against Mycobacterium smegmatis str. MC2 155 deficient in mycothiol biosynthesis. In kind it is functional, organism-based.
For assay [6], the system named is Mycolicibacterium smegmatis. Nature of the assay: Antimicrobial activity against Mycobacterium smegmatis str. MC2 155 deficient in production of lipomannan and lipoarabinomannan. It is filed as functional, organism-based.
For assay [7], the system named is Mycolicibacterium smegmatis. Nature of the assay: Antimicrobial activity against Mycobacterium smegmatis str. MC2 155 deficient in production of polar phosphatidylinositol mannoside. It is filed as functional, organism-based.
Assay [8] deals with Mycobacteroides chelonae. Nature of the assay: Antimicrobial activity against Mycobacterium chelonae 9917 harboring pZS01 carrying mspA gene by resazurine microtiter assay. It is filed as functional.
Assay [9] relates to Mycolicibacterium smegmatis. Briefly: Antimicrobial activity against MspA- and MspC-deficient Mycobacterium smegmatis str. MC2 155. In kind it is functional, organism-based.
In assay [10] the test system is Mycolicibacterium smegmatis. Briefly: Antimicrobial activity against Mycobacterium smegmatis str. MC2 155 harboring embA mutant gene. In kind it is functional, organism-based.
The test system of assay [11] is Mycolicibacterium smegmatis. Briefly: Antimicrobial activity against Mycobacterium smegmatis str. MC2 155 deficient in production of lipomannan and produces truncated lipoarabinomannan. It is filed as functional, organism-based.
Assay [12] deals with Mycobacteroides chelonae. Briefly: Antimicrobial activity against Mycobacterium chelonae ATCC 35752 harboring pZS01 carrying mspA gene by resazurine microtiter assay. In kind it is functional.
Assay [13] has as its system Mycobacteroides chelonae. Nature of the assay: Antimicrobial activity against Mycobacterium chelonae 9917 by resazurine microtiter assay. In kind it is functional. The method in brief: (§1)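 Colorimetric resazurin microtiter MIC assay in 7H9-oleic acid-albumin-dextrose-catalase broth at 30°C, with well-dispersed bacteria. Growth was also checked by visual scanning to confirm the readings. At least three repeats on independent culture batches.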
On the technique in general: Resazurin is reduced to fluorescent resorufin, in cell work by metabolically active cells.

Assay [14] deals with Mycobacteroides chelonae. Nature of the assay: Antimicrobial activity against Mycobacterium chelonae ATCC 35752 by resazurine microtiter assay. It is filed as functional. A digest of the protocol:
as §1

Setting [15] is: Mycobacteroides chelonae, 9917, Urine.

For `O=CCCCC=O`, the outcome in [1], in assay [3], in [4], in assay [5], in assay [6] and in assay [7] was inactive. Further, the outcome in assay [9] was inactive. Besides, the result (in assay [2]; with Mycobacteroides chelonae [8] (Urine); in assay [10]; in [11]; in the assay on Mycobacteroides chelonae [12] (Urine)) was Active.
With `O=Cc1ccccc1C=O`, the outcome with Mycobacteroides chelonae [8] (Urine) and in the assay with Mycobacteroides chelonae [12] (Urine) was Active.
On to `CC1(C)S[C@@H]2[C@H](NC(=O)[C@H](N)c3ccccc3)C(=O)N2[C@H]1C(=O)O` [AMPICILLIN], for which the minimum inhibitory concentration (MIC) in the assay with Mycobacteroides chelonae [13] and in the assay on Mycobacteroides chelonae [14] was more than 500 µg/mL throughout.
Regarding `CC[C@H]1OC(=O)[C@H](C)[C@@H](O[C@H]2C[C@@](C)(OC)[C@@H](O)[C@H](C)O2)[C@H](C)[C@@H](O[C@@H]2O[C@H](C)C[C@H](N(C)C)[C@H]2O)[C@](C)(O)C[C@@H](C)CN(C)[C@H](C)[C@@H](O)[C@]1(C)O` [AZITHROMYCIN], the MIC against Mycobacteroides chelonae [13] came to 500 µg/mL (≈ 668 µM); with Mycobacteroides chelonae [14], 500 µg/mL (≈ 668 µM); against Mycobacteroides chelonae [8] (setting [15]), 500 µg/mL (≈ 668 µM); against Mycobacteroides chelonae [12] (ATCC 35752, Urine) it was 500 µg/mL (≈ 668 µM).
Take `O=C(N[C@H](CO)[C@H](O)c1ccc([N+](=O)[O-])cc1)C(Cl)Cl` [CHLORAMPHENICOL]: the MIC in the assay with Mycobacteroides chelonae [13] was more than 500 µg/mL; in the assay on Mycobacteroides chelonae [14], more than 500 µg/mL; against Mycobacteroides chelonae [8] (setting [15]), 50 µg/mL (≈ 155 µM); against Mycobacteroides chelonae [12] (ATCC 35752, Urine), 50 µg/mL (≈ 155 µM).
For the compound `O=C(O)c1cn(C2CC2)c2cc(N3CCNCC3)c(F)cc2c1=O` [CIPROFLOXACIN], the MIC was found to be 5 µg/mL (≈ 15.1 µM) with Mycobacteroides chelonae [13]; 1.5 µg/mL (≈ 4.53 µM) in the assay on Mycobacteroides chelonae [14]; 1 µg/mL (≈ 3.02 µM) with Mycobacteroides chelonae [8] (setting [15]); 2.5 µg/mL (≈ 7.54 µM) with Mycobacteroides chelonae [12] (ATCC 35752, Urine).
On to `CC[C@H]1OC(=O)[C@H](C)[C@@H](O[C@H]2C[C@@](C)(OC)[C@@H](O)[C@H](C)O2)[C@H](C)[C@@H](O[C@@H]2O[C@H](C)C[C@H](N(C)C)[C@H]2O)[C@](C)(OC)C[C@@H](C)C(=O)[C@H](C)[C@@H](O)[C@]1(C)O` [CLARITHROMYCIN], for which the MIC is more than 250 µg/mL against Mycobacteroides chelonae [13]; 25 µg/mL (≈ 33.4 µM) in the assay with Mycobacteroides chelonae [14]; 25 µg/mL (≈ 33.4 µM) against Mycobacteroides chelonae [8] (setting [15]); 50 µg/mL (≈ 66.8 µM) with Mycobacteroides chelonae [12] (ATCC 35752, Urine).
For `CC[C@H]1OC(=O)[C@H](C)[C@@H](O[C@H]2C[C@@](C)(OC)[C@@H](O)[C@H](C)O2)[C@H](C)[C@@H](O[C@@H]2O[C@H](C)C[C@H](N(C)C)[C@H]2O)[C@](C)(O)C[C@@H](C)C(=O)[C@H](C)[C@@H](O)[C@]1(C)O` [ERYTHROMYCIN], the MIC was determined as 500 µg/mL (≈ 681 µM) with Mycobacteroides chelonae [13]; 20 µg/mL (≈ 27.3 µM) with Mycobacteroides chelonae [14]; 1 µg/mL (≈ 1.36 µM) in the assay with Mycobacteroides chelonae [8] (setting [15]); 0.25 µg/mL (≈ 0.341 µM) against Mycobacteroides chelonae [12] (ATCC 35752, Urine).
The corresponding values for `CC[C@@H](CO)NCCN[C@@H](CC)CO` [ETHAMBUTOL] are more than 500 µg/mL, more than 500 µg/mL, 250 µg/mL (≈ 1220 µM) and 25 µg/mL (≈ 122 µM).
As for `CCc1cc(C(N)=S)ccn1` [ETHIONAMIDE], the MIC in the assay with Mycobacteroides chelonae [13] was more than 400 µg/mL; in the assay on Mycobacteroides chelonae [14] it was more than 400 µg/mL; against Mycobacteroides chelonae [8] (setting [15]) it was 50 µg/mL (≈ 301 µM); against Mycobacteroides chelonae [12] (ATCC 35752, Urine) it was 50 µg/mL (≈ 301 µM).
In the case of `CN[C@@H]1C[C@H](N)[C@@H](O)[C@H](O[C@H]2O[C@H](CO)[C@H](O)[C@@H]3O[C@@]4(O[C@@H]23)O[C@H]([C@H](N)CO)[C@H](O)[C@H](O)[C@H]4O)[C@H]1O` [HYGROMYCIN], the MIC with Mycobacteroides chelonae [13] and with Mycobacteroides chelonae [14] was more than 500 µg/mL throughout.
`NNC(=O)c1ccncc1` [ISONIAZID]: the minimum inhibitory concentration (MIC) against Mycobacteroides chelonae [13] and in the assay with Mycobacteroides chelonae [14] was more than 400 µg/mL throughout.
As to `NC[C@H]1O[C@H](O[C@H]2[C@H](O)[C@@H](O[C@H]3O[C@H](CO)[C@@H](O)[C@H](N)[C@H]3O)[C@H](N)C[C@@H]2N)[C@H](O)[C@@H](O)[C@@H]1O` [KANAMYCIN], the minimal inhibitory concentration (MIC) against Mycobacteroides chelonae [13] was 10 µg/mL (≈ 20.6 µM); in the assay with Mycobacteroides chelonae [14], 50 µg/mL (≈ 103 µM).
In the case of `CC(=O)NC[C@H]1CN(c2ccc(N3CCOCC3)c(F)c2)C(=O)O1` [LINEZOLID], the MIC amounted to 100 µg/mL (≈ 296 µM) with Mycobacteroides chelonae [13]; 25 µg/mL (≈ 74.1 µM) with Mycobacteroides chelonae [14]; 1 µg/mL (≈ 2.96 µM) against Mycobacteroides chelonae [8] (setting [15]); 5 µg/mL (≈ 14.8 µM) in the assay with Mycobacteroides chelonae [12] (ATCC 35752, Urine).
In the case of `CCn1cc(C(=O)O)c(=O)c2cc(F)c(N3CCNCC3)cc21` [NORFLOXACIN], the MIC in the assay with Mycobacteroides chelonae [13] and in the assay on Mycobacteroides chelonae [14] was 5 µg/mL (≈ 15.7 µM) in each case.
Regarding `NC(=O)c1cnccn1` [PYRAZINAMIDE], the MIC with Mycobacteroides chelonae [13] and with Mycobacteroides chelonae [14] was more than 500 µg/mL throughout.
Regarding `CO[C@H]1/C=C/O[C@@]2(C)Oc3c(C)c(O)c4c(O)c(c(/C=N/N5CCN(C)CC5)c(O)c4c3C2=O)NC(=O)/C(C)=C\C=C\[C@H](C)[C@H](O)[C@@H](C)[C@@H](O)[C@@H](C)[C@H](OC(C)=O)[C@@H]1C` [RIFAMPIN], the MIC in the assay with Mycobacteroides chelonae [13] was more than 500 µg/mL; against Mycobacteroides chelonae [14], 25 µg/mL (≈ 30.4 µM); against Mycobacteroides chelonae [8] (setting [15]) it was 100 µg/mL (≈ 122 µM); against Mycobacteroides chelonae [12] (ATCC 35752, Urine) it was 5 µg/mL (≈ 6.08 µM).
In the same order, the values of `CN[C@@H]1[C@H](O[C@H]2[C@H](O[C@H]3[C@H](O)[C@@H](O)[C@H](N=C(N)N)[C@@H](O)[C@@H]3N=C(N)N)O[C@@H](C)[C@]2(O)C=O)O[C@@H](CO)[C@H](O)[C@H]1O` [STREPTOMYCIN] are 10 µg/mL (≈ 17.2 µM), 200 µg/mL (≈ 344 µM), 10 µg/mL (≈ 17.2 µM) and 250 µg/mL (≈ 430 µM).
As for `CN(C)[C@@H]1C(O)=C(C(N)=O)C(=O)[C@@]2(O)C(O)=C3C(=O)c4c(O)cccc4[C@@](C)(O)[C@H]3C[C@@H]12` [TETRACYCLINE], the MIC is more than 500 µg/mL against Mycobacteroides chelonae [13]; 50 µg/mL (≈ 113 µM) against Mycobacteroides chelonae [14]; 25 µg/mL (≈ 56.3 µM) in the assay on Mycobacteroides chelonae [8] (setting [15]); 5 µg/mL (≈ 11.3 µM) in the assay on Mycobacteroides chelonae [12] (ATCC 35752, Urine).
Consider `NC[C@H]1O[C@H](O[C@H]2[C@H](O)[C@@H](O[C@H]3O[C@H](CO)[C@@H](O)[C@H](N)[C@H]3O)[C@H](N)C[C@@H]2N)[C@H](N)C[C@@H]1O` [TOBRAMYCIN], for which the minimal inhibitory concentration (MIC) against Mycobacteroides chelonae [13] and in the assay with Mycobacteroides chelonae [14] was 25 µg/mL (≈ 53.5 µM) in each case.
With `CN[C@H](CC(C)C)C(=O)N[C@H]1C(=O)N[C@@H](CC(N)=O)C(=O)N[C@H]2C(=O)N[C@H]3C(=O)N[C@H](C(=O)N[C@H](C(=O)O)c4cc(O)cc(O)c4-c4cc3ccc4O)[C@H](O)c3ccc(c(Cl)c3)Oc3cc2cc(c3O[C@@H]2O[C@H](CO)[C@@H](O)[C@H](O)[C@H]2O[C@H]2C[C@](C)(N)[C@H](O)[C@H](C)O2)Oc2ccc(cc2Cl)[C@H]1O` [VANCOMYCIN], the MIC against Mycobacteroides chelonae [13] is more than 500 µg/mL; with Mycobacteroides chelonae [14] it was 5 µg/mL (≈ 3.45 µM); in the assay with Mycobacteroides chelonae [8] (setting [15]), 25 µg/mL (≈ 17.3 µM); with Mycobacteroides chelonae [12] (ATCC 35752, Urine), 5 µg/mL (≈ 3.45 µM).
As for GENTAMICIN, the MIC in the assay on Mycobacteroides chelonae [13] worked out at 15 µg/mL; in the assay on Mycobacteroides chelonae [14], 7.5 µg/mL; in the assay with Mycobacteroides chelonae [8] (Urine), 20 µg/mL; in the assay on Mycobacteroides chelonae [12] (Urine) it was 7.5 µg/mL.

A word on the MIC: it is the lowest concentration that inhibits growth of the organism. A low value points to greater potency.
